The values below come from ChEMBL document CHEMBL1152738, “Synthesis and in vitro antitubercular activity of a series of quinoline derivatives” (2009).

In brackets after ≈: the same amount, converted by molar mass. Bounds are passed on as bounds.

This experiment concerns Mycobacterium tuberculosis. The experiment in a line: Antitubercular activity against Mycobacterium tuberculosis H37Rv after 5 days by microplate alamar blue assay. The settings on record: 120 h. Type of experiment: functional. Summed up:
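M. tuberculosis H37Rv (ATCC 27294, rifampin- and isoniazid-susceptible) tested by MABA. Compounds serially diluted directly in Middlebrook 7H9 broth in 96-well plates, which were sealed and incubated at 37 °C for 5 days. A fresh 1:1 Alamar Blue/10% Tween 80 mix was then added and plates were incubated 24 h more. MIC was the lowest concentration preventing the blue-to-pink colour change.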
(In general: Alamar Blue is a resazurin reagent that responds to reducing activity.)

What is called MIC is the least concentration at which growth counts as inhibited. Lower therefore signals greater potency. For `NCCCCCCNc1ccnc2cc(Cl)ccc12`, it took 25 µg/mL (≈ 90 µM) to inhibit growth (MIC). Next, `C=C[C@H]1CN2CC[C@H]1C[C@H]2[C@H](O)c1ccnc2ccc(OC)cc12` [QUININE]: 100 µg/mL (≈ 308 µM); `OCCNc1ccnc2cc(Cl)ccc12`: greater than 100 µg/mL. Next, `CNCCNc1ccnc2cc(Cl)ccc12`: greater than 100 µg/mL; `CCCCNc1ccnc2cc(Cl)ccc12`: 12.5 µg/mL (≈ 53.3 µM); `CCCCNc1ccnc2ccccc12`: 50 µg/mL (≈ 250 µM). The same measure for `OCCNc1ccnc2ccccc12`: greater than 100 µg/mL. On to `CCCNc1ccnc2cc(Cl)ccc12`, for which the minimal inhibitory concentration (MIC) was found to be 50 µg/mL (≈ 227 µM). The same measure for `CC(C)Nc1ccnc2cc(Cl)ccc12`: 50 µg/mL (≈ 227 µM); for `NCCNc1ccnc2cc(Cl)ccc12`: greater than 100 µg/mL; for `CCN(CC)Cc1cc(Nc2ccnc3cc(Cl)ccc23)ccc1O.Cl`: 100 µg/mL.

`OCCNCCNc1ccnc2cc(Cl)ccc12`: the minimum inhibitory concentration (MIC) is greater than 100 µg/mL. On to `ClCCNc1ccnc2cc(Cl)ccc12`, for which it took 12.5 µg/mL (≈ 51.8 µM) to inhibit growth (MIC).

For `ClCCCNc1ccnc2cc(Cl)ccc12`, the MIC was 50 µg/mL (≈ 196 µM). `Nc1ccnc2cc(Cl)ccc12` showed a minimum inhibitory concentration (MIC) greater than 100 µg/mL.

With `CCCCNCCNc1ccnc2cc(Cl)ccc12`, the MIC was greater than 100 µg/mL. As to `[N-]=[N+]=NCCNc1ccnc2cc(Cl)ccc12`, the MIC was found to be 50 µg/mL (≈ 202 µM). Next, `CNc1ccnc2cc(Cl)ccc12`: 100 µg/mL (≈ 519 µM); `NCCCCNc1ccnc2cc(Cl)ccc12`: greater than 100 µg/mL; `NCCCCCCCCCCNc1ccnc2cc(Cl)ccc12`: 3.12 µg/mL (≈ 9.34 µM). As to `Clc1ccc2c(NCCNCc3ccccc3)ccnc2c1`, the minimum inhibitory concentration (MIC) was found to be 50 µg/mL (≈ 160 µM). This MIC is about 16-fold higher than that of the compound before. The same measure for `Clc1ccc2c(NCCNC3CCCCC3)ccnc2c1`: 100 µg/mL (≈ 329 µM); for `OC(c1cc(C(F)(F)F)nc2c(C(F)(F)F)cccc12)C1CCCCN1` (configuration not stated) [MEFLOQUINE]: 25 µg/mL (≈ 66.1 µM). Next, `NCCCNc1ccnc2cc(Cl)ccc12`: greater than 100 µg/mL; `CCC(CCl)Nc1ccnc2cc(Cl)ccc12` (configuration not stated): 50 µg/mL (≈ 186 µM); `NCCCCCCCCNc1ccnc2cc(Cl)ccc12`: 6.25 µg/mL (≈ 20.4 µM).

In turn, `CC[C@@H](CO)Nc1ccnc2cc(Cl)ccc12` showed a minimum inhibitory concentration (MIC) greater than 100 µg/mL. The same measure for `CC[C@H](CO)Nc1ccnc2cc(Cl)ccc12`: greater than 100 µg/mL. Next, `COc1cc(NC(C)CCCN)c2ncccc2c1` (configuration not stated) [PRIMAQUINE]: 50 µg/mL (≈ 193 µM); `ClCCNc1ccnc2ccccc12`: greater than 100 µg/mL. Next, `[N-]=[N+]=Nc1ccnc2cc(Cl)ccc12`: greater than 100 µg/mL; `CC(C)NCCNc1ccnc2cc(Cl)ccc12`: greater than 100 µg/mL; `OCCCNc1ccnc2cc(Cl)ccc12`: greater than 100 µg/mL. `Nc1ccnc2ccccc12` [QUINOLIN-4-AMINE] registered an MIC greater than 100 µg/mL. The same measure for `CCCNCCNc1ccnc2cc(Cl)ccc12`: 100 µg/mL (≈ 379 µM); for `CCC(CO)Nc1ccnc2cc(Cl)ccc12` (racemic): greater than 100 µg/mL. Take `N#CCCNc1ccnc2cc(Cl)ccc12`: the minimal inhibitory concentration (MIC) was greater than 100 µg/mL.
